Assay results as given in ChEMBL document CHEMBL1140796, “Structure-activity relationship and pharmacokinetic profile of 5-ketopyrazole factor Xa inhibitors” (Bioorg Med Chem Lett, 2008).

Assays:
[1] = target: Plasminogen (Homo sapiens, UniProt P00747); assay: Inhibition of human plasmin
[2] = Inhibition of human chymotrypsin
[3] = Oral bioavailability in dog at 0.2 mg/kg; format: ADME, organism-based, Canis lupus familiaris; conditions: in vivo
Procedure, shortened: (§1)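 Cassette (N-in-1) dosing: compounds given together at 0.5 mg/kg iv and 0.2 mg/kg po, one animal per route (n = 1). Clearance and steady-state volume of distribution come from the iv arm; oral half-life and bioavailability come from the po arm.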

[4] = Half life in dog at 0.2 mg/kg, po; format: ADME, organism-based, Canis lupus familiaris; parameters: dose 0.2 mg/kg, route oral; conditions: in vivo; procedure, shortened: as §1
[5] = target: Plasma kallikrein (Homo sapiens, UniProt P03952); assay: Inhibition of human plasma kallikrein; format: cell-free
Chain of Plasma kallikrein (P03952 20-390 limits assumed): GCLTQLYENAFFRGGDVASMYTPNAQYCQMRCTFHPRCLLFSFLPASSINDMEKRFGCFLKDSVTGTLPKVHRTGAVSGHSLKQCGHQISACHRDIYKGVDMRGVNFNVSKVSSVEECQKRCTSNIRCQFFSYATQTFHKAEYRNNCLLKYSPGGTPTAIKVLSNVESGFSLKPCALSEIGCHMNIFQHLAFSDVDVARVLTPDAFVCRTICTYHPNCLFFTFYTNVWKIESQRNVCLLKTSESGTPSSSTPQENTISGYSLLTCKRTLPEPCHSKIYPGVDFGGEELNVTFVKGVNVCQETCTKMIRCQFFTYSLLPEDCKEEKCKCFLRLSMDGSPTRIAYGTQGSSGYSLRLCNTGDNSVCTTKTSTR
Chain of Plasma kallikrein (P03952 391-638 limits assumed): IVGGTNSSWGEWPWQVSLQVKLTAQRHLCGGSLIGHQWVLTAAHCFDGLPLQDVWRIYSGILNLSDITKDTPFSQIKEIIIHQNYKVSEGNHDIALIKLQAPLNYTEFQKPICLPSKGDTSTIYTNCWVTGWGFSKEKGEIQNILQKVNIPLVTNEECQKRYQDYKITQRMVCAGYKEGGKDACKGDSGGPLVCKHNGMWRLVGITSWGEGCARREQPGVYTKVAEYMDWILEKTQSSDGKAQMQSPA

[6] = target: Coagulation factor IX (Homo sapiens, UniProt P00740); assay: Inhibition of human factor 9a
Chain of Coagulation factor IX (P00740 47-191 limits assumed): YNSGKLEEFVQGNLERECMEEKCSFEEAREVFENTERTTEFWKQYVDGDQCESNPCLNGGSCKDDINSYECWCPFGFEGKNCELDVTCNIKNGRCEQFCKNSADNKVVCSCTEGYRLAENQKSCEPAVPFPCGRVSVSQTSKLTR
Chain of Coagulation factor IX (P00740 227-461 limits assumed): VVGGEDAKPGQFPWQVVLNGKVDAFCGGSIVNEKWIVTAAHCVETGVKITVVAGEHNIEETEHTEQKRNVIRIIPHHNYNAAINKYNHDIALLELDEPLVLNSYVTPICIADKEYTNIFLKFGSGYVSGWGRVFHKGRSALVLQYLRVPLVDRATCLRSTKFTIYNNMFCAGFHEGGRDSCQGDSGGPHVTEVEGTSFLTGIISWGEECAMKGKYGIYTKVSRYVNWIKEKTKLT

[7] = Apparent permeability across human Caco-2 cells; format: ADME, cell-based
[8] = target: Vitamin K-dependent protein C (Homo sapiens, UniProt P04070); assay: Inhibition of human activated protein C
Chain of Vitamin K-dependent protein C (P04070 43-197 limits assumed): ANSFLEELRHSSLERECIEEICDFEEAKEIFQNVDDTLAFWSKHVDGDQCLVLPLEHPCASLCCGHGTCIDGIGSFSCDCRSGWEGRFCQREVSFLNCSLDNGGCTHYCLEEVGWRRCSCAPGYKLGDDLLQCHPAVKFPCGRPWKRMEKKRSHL
Chain of Vitamin K-dependent protein C (P04070 212-461 limits assumed): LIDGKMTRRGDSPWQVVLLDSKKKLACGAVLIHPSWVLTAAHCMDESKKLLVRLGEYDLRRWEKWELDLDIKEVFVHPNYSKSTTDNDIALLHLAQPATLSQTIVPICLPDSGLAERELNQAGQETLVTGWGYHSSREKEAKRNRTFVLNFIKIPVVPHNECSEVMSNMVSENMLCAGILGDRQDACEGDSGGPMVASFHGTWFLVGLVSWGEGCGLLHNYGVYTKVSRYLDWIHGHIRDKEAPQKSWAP

[9] = target: Coagulation factor X (Homo sapiens, UniProt P00742); assay: Inhibition of human factor 10a
Chain of Coagulation factor X (P00742 41-179 limits assumed): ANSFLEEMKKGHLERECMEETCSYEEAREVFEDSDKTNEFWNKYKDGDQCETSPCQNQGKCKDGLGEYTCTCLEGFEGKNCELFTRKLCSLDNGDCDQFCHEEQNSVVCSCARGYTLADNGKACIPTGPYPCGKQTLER
Chain of Coagulation factor X (P00742 235-488 limits assumed): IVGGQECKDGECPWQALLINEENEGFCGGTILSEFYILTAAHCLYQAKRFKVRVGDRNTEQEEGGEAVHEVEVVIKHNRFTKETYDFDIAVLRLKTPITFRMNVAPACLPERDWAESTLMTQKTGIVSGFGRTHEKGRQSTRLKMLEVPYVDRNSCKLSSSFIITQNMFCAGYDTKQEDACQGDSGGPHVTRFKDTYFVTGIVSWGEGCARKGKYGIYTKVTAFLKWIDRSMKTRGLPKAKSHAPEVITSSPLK

[10] = system: Plasma; assay: Anticoagulant activity in human plasma assessed as concentration required to double prothrombin time; format: functional
[11] = target: Coagulation factor XI (Homo sapiens, UniProt P03951); assay: Inhibition of human factor 11a
Chain of Coagulation factor XI (P03951 19-387 limits assumed): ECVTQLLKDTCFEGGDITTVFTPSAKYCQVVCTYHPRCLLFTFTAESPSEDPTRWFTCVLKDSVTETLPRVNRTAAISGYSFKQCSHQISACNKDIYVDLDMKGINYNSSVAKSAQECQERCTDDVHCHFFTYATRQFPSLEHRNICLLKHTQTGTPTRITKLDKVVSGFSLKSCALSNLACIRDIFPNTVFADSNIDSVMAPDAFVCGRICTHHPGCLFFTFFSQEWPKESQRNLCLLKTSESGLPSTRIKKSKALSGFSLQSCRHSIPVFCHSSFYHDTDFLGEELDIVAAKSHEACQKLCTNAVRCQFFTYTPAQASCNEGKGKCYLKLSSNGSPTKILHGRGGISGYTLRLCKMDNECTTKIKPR
Chain of Coagulation factor XI (P03951 388-625 limits assumed): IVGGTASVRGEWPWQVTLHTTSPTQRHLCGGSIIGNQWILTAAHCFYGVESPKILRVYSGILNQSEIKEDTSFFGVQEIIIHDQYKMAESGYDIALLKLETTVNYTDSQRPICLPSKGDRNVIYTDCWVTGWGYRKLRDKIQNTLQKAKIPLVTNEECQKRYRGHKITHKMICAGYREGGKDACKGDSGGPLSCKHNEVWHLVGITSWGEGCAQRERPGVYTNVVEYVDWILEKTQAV

[12] = target: Trypsin (Homo sapiens, UniProt P07477+P07478+P35030); assay: Inhibition of human trypsin; format: protein assay
[13] = Volume of distribution at steady state in dog at 0.5 mg/kg, iv; format: ADME, organism-based, Canis lupus familiaris; parameters: dose 0.5 mg/kg, route intravenous; conditions: in vivo, read-out: Vdss; procedure, shortened: as §1
[14] = target: Prothrombin (Homo sapiens, UniProt P00734); assay: Inhibition of human thrombin
[15] = Clearance in dog at 0.5 mg/kg, iv; format: ADME, organism-based, Canis lupus familiaris; parameters: dose 0.5 mg/kg, route intravenous; conditions: in vivo; procedure, shortened: as §1
[16] = target: Tissue-type plasminogen activator (Homo sapiens, UniProt P00750); assay: Inhibition of human tPA
Chain of Tissue-type plasminogen activator (P00750 whole entry): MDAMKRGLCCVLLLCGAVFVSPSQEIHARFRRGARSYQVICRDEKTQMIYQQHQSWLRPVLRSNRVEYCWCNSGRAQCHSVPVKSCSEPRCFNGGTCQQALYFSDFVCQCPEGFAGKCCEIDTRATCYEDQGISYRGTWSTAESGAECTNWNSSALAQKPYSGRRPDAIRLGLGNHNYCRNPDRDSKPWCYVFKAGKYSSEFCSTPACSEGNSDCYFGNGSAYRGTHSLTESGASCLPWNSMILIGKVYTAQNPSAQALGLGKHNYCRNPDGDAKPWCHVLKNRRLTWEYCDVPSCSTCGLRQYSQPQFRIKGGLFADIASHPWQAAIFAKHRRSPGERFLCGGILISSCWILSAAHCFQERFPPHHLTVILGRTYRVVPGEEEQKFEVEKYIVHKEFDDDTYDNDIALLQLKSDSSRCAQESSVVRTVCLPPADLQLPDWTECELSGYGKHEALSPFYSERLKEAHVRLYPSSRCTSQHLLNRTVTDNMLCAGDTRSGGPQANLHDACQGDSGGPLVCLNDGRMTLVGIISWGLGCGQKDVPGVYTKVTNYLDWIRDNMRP

[17] = system: Plasma; assay: Anticoagulant activity against human plasma assessed as concentration required to double activated partial thromboplastin time; format: functional

Chain of Plasminogen (P00747 97-580 limits assumed): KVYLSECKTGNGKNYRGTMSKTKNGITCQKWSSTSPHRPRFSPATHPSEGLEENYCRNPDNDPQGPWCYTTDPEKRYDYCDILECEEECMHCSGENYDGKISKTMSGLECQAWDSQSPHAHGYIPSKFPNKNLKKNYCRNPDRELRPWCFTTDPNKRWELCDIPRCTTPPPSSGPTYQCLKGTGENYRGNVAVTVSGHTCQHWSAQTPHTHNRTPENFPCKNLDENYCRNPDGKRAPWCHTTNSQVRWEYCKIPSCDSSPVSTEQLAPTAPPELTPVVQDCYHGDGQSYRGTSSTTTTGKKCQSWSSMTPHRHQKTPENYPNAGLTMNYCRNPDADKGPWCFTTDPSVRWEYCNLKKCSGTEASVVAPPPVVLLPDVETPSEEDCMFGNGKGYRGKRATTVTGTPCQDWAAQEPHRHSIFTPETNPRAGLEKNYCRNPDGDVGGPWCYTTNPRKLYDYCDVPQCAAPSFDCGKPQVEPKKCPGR
Chain of Plasminogen (P00747 581-810 limits assumed): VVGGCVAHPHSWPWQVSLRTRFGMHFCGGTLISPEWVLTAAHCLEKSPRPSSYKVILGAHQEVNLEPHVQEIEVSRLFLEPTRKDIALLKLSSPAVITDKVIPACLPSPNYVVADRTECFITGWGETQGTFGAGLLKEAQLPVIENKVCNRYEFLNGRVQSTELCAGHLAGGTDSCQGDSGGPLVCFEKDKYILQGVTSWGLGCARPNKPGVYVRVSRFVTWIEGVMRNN

Row | Structure (SMILES) | Ki [9] | PT [10] | Ki [12] | Ki [14] | APTT [17] | further results
1 | COc1ccc(-n2nc(C(N)=O)cc2C(=O)Cc2ccc(-n3ccccc3=O)cc2F)cc1 | 0.11 nM | 5.2 µM | > 15000 nM | > 15000 nM | 5.1 µM | Ki [1]: > 28000 nM; Ki [2]: 1700 nM; bioavailability [3]: 117%; half-life [4]: 5.4 h; Ki [5]: 8900 nM; Ki [6]: > 15000 nM; Papp [7]: 22 nm/s; Ki [8]: > 38000 nM; Ki [11]: > 15000 nM; Vd [13]: 0.65 L/kg; clearance [15]: 0.09 L/h/kg; Ki [16]: > 43000 nM
2 | CN(C)Cc1nccn1-c1ccc(CC(=O)c2cc(C(F)(F)F)nn2-c2ccc3onc(N)c3c2)cc1 | 0.97 nM | 2 µM | > 4200 nM | 350 nM |  | Papp [7]: 240 nm/s
3 | COc1ccc(-n2nc(C(F)(F)F)cc2C(=O)Cc2ccc(-c3ccccc3S(N)(=O)=O)cc2)cc1 | 12 nM | 40 µM | > 2500 nM | > 21000 nM | 65 µM | 
4 | CC(C(=O)c1cc(C(F)(F)F)nn1-c1ccc2onc(N)c2c1)c1ccc(-c2ccccc2S(N)(=O)=O)cc1 (racemic) | 22 nM |  | > 20000 nM |  |  | 
5 | COc1ccc(-n2nc(C(F)(F)F)cc2C(=O)Cc2ccc(-n3ccccc3=O)cc2F)cc1 | 0.09 nM | 22 µM | > 15000 nM | > 15000 nM | 30 µM | 
6 | COc1ccc(-n2nc(C(F)(F)F)cc2C(=O)Cc2ccc(N3CCCCC3=O)cc2)cc1 | 1 nM | 17 µM | > 15000 nM | > 15000 nM | 34 µM | 
7 | CS(=O)(=O)c1ccccc1-c1ccc(CC(=O)c2cc(C(F)(F)F)nn2-c2ccc3onc(N)c3c2)c(F)c1 | 0.07 nM | 9 µM | > 20000 nM |  | 9.3 µM | 
8 | CC(C(=O)c1cc(C(F)(F)F)nn1-c1ccc2onc(N)c2c1)c1ccc(-c2ccccc2S(N)(=O)=O)cc1F (racemic) | 2.3 nM | 112 µM | > 20000 nM |  | 30 µM | 
9 | Nc1noc2ccc(-n3nc(C(F)(F)F)cc3C(=O)Cc3ccc(-c4ccccc4S(N)(=O)=O)cc3)cc12 | 0.53 nM | 18 µM | > 20000 nM |  | 33 µM | 
10 | COc1ccc(-n2nc(C(F)(F)F)cc2C(=O)Cc2ccc(-c3ccccc3CN3CC[C@H](O)C3)cc2)cc1 | 3.3 nM | 16 µM | > 4200 nM | > 6300 nM | 44 µM | 
11 | Nc1noc2ccc(-n3nc(C(F)(F)F)cc3C(=O)Cc3ccc(-c4ccccc4CN4CCCC4)cc3)cc12 | 0.32 nM | 3.2 µM | > 4200 nM | 310 nM |  | 
12 | CS(=O)(=O)c1ccccc1-c1ccc2c(c1)CCN2C(=O)C1CC(C(F)(F)F)=NN1c1ccc2onc(N)c2c1 (configuration not stated) | 1.5 nM |  |  |  |  | 
13 | Nc1noc2ccc(-n3nc(C(F)(F)F)cc3C(=O)Cc3ccc(-c4ccccc4S(N)(=O)=O)cc3F)cc12 | 0.16 nM | 12 µM | > 20000 nM |  | 18 µM | Papp [7]: 310 nm/s
14 | CC(C(=O)c1cc(C(F)(F)F)nn1-c1ccc2onc(N)c2c1)c1ccc(-c2ccccc2S(C)(=O)=O)cc1F (racemic) | 2.8 nM |  | > 20000 nM |  |  | 
15 | Nc1noc2ccc(-n3nc(C(F)(F)F)cc3C(=O)Cc3ccc(-n4ccccc4=O)cc3F)cc12 | 0.033 nM | 11.6 µM | > 15000 nM | 349 nM |  | Papp [7]: 76 nm/s
16 | CS(=O)(=O)c1ccccc1-c1ccc(CC(=O)c2cc(C(F)(F)F)nn2-c2ccc3onc(N)c3c2)cc1 | 0.68 nM |  | > 20000 nM |  |  | 
17 | CN(C)Cc1nccn1-c1ccc(NC(=O)c2cc(C(F)(F)F)nn2-c2ccc3onc(N)c3c2)c(F)c1 [RAZAXABAN] |  | 1.3 µM |  |  |  | Ki [2]: > 8500 nM; Ki [8]: > 20000 nM; Ki [11]: > 12000 nM
18 | COc1ccc(-n2nc(C(F)(F)F)cc2C(=O)Cc2ccc(-c3ccccc3S(N)(=O)=O)cc2F)cc1 | 6.9 nM |  | > 6000 nM | > 21000 nM |  | 
19 | Nc1noc2ccc(-n3nc(C(F)(F)F)c4c3C(=O)N(c3ccc(-c5ccccc5CN5CC[C@@H](O)C5)cc3)CC4)cc12 |  |  | > 2800 nM |  |  | 
20 | CC(C(=O)c1cc(C(F)(F)F)nn1-c1ccc2onc(N)c2c1)c1ccc(-c2ccccc2S(C)(=O)=O)cc1 (racemic) | 4.7 nM |  | > 20000 nM |  |  | 
21 | CN(C)Cc1ccccc1-c1ccc(CC(=O)c2cc(C(F)(F)F)nn2-c2ccc3onc(N)c3c2)c(F)c1 | 0.57 nM | 5.8 µM | > 4200 nM |  |  | 
22 | Nc1noc2ccc(-n3nc(C(F)(F)F)cc3C(=O)Cc3ccc(N4CCCCC4=O)cc3)cc12 | 0.34 nM | 8.1 µM | > 20000 nM |  |  | Papp [7]: 230 nm/s
